# Compound activity deposited in PubChem BioAssay by several laboratories.
# A selection: hits, their analogues and other compounds. The true share with any hit is near 1.8%.
# TPT1 inhibitor: inhibitors of Candida albicans tRNA 2'-phosphotransferase TPT1; recombinant caTPT1, FP RNA substrate dephosphorylation; inhibition, % at 5 µM; 300,000 tested, 0.81% active; AID 1962;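 active means inhibition above the mean of all tested compounds plus 3 SD, set per screening campaign, cut at about 24% in these data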;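 further: plate controls were DMSO alone for no effect and ferristatin control at 100 nM for full effect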
# Rpn11 inh: Rpn11 (human) deubiquitinase inhibition. O00487. human 26S proteasome, Ub4-pepOG fluorescence polarization; 20S core pre-blocked with epoxomicin. calls only at 20 µM. 360,000 tested, 0.59% active;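 active means inhibition at 20 µM, scaled to each plate's controls, above about 33%, limit read from the data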
# Target sequence (O00487 whole entry, looked up): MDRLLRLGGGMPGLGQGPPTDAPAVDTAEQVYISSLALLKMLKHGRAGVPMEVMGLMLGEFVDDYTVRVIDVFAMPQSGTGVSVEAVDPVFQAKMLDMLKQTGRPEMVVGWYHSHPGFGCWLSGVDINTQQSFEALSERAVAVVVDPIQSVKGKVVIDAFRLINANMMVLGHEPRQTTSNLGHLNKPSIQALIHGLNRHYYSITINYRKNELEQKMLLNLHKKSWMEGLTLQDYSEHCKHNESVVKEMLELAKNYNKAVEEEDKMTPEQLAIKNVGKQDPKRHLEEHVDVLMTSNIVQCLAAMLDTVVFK
# CSN inh: CSN deneddylation inhibition; inhibition, % at 12.5 µM; Q92905; Purified CSN, SCF-Nedd8-OG deneddylation, fluorescence polarization; 360,000 tested, 0.38% active;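 active means pattern-corrected inhibition above about 35%, with an unprinted fluorescence ratio check between 0.5 and 1.5, limit read from the data, passing the limit was not always enough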;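 further: 0% = enzyme with substrate and 100% = substrate without enzyme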
#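 Detection – fluorescence polarization · System – HEK293T-derived human Csn5 enzyme · Controls – substrate-only high control, full reaction low control · Timing – 90 min, room temperature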
# SENP1 FRET inh: inhibitors of human SENP1 SUMO protease catalytic domain; Q9P0U3; recombinant SENP1 catalytic domain, CyPet-SUMO1-YPet FRET cleavage; inhibition, % at 10 µM; 360,000 tested, 0.21% active;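 active means inhibition at least 30% at 10 µM, raw YFP signal under a set limit, fluorescence ratio 0.5 to 1.5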;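 further: 0% = enzyme with DMSO and 100% = no enzyme wells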
# Target sequence (Q9P0U3 419-644 limits assumed): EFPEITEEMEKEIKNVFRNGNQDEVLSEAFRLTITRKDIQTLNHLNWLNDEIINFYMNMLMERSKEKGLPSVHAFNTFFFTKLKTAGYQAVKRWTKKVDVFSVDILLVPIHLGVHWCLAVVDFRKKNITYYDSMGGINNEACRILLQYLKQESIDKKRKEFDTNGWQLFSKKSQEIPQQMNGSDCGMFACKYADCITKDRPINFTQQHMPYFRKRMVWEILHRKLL
#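 Material: hSENP1 catalytic domain, recombinant; medium: Tris pH 8 with BME, BSA, NP40 and catalase; compound: single concentration of 10 µM compound, 0.5% DMSO final; technique: FRET read of cyan and yellow fluorescence; timing: 50 min enzyme reaction, room temperature, light-protected; reagent: SFCypet-SUMO1-SFYpet substrate at 25 nM; control set: no-enzyme low, enzyme-DMSO high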
# UBC9 SUMO inh: inhibitors of human SUMOylation (UBC9); P63279; HTRF SUMOylation assay, SAE1/SAE2 + UBC9, in vitro; inhibition, % at 35 µM; 290,000 tested, 0.36% active; AID 2006; in the data active means inhibition above about 50%, passing the limit was not always enough
# HNF4A DNA FP: change in binding of human HNF4 alpha to DNA | 360,000 tested, 0.3% active | activity change, % at 10 µM | AID 1224865 | HNF4a-FITC DNA binding, fluorescence polarization, 1 h; in the data active means activity change above about 30%, passing the limit was not always enough
# TPT1 inh confirm: confirmation of Candida albicans TPT1 inhibitors | shares compounds with TPT1 inhibitor | recombinant caTPT1, fluorescence polarization, RNase T1 coupled | inhibition, % at 5 µM | 2,400 tested, 74% active | AID 2149;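 active means inhibition above the primary screen limit, the mean inhibition of all tested compounds plus 3 SD, cut at about 25% in these data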
# RNase T1 counter: counter-screen for TPT1 inhibitors: inhibitors of Aspergillus oryzae RNase T1. shares compounds with TPT1 inhibitor. RNase T1 cleavage, fluorescence polarization, 1536-well. inhibition, % at 5 µM. 2,400 tested, 83% active. AID 2153;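 active means inhibition above the solvent-only control well mean plus 3 SD, limit set per screening run, cut at about 23% in these data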;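 further: plate controls were DMSO wells with enzyme for no effect and wells without RNase T1 for full effect; inhibitors block cleavage so intact labeled substrate keeps polarization high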
# * = called active by the depositor; i = inactive; . = no result given; ! = a repeat was not active.
SMILES,TPT1 inhibitor,Rpn11 inh,CSN inh,SENP1 FRET inh,UBC9 SUMO inh,HNF4A DNA FP,TPT1 inh confirm,RNase T1 counter
CC1=NN(c2ccccc2)C(=O)C1/C=C1/C(=O)NC(=O)N(c2cc(C)cc(C)c2)C1=O (stereo not given),29*,i,2,-5,11,2,32*,50*
O=C1NC(=O)N(c2ccccc2F)C(=O)/C1=C/c1cn(CC(=O)N2CCOCC2)c2ccccc12,28*,.,.,.,0,.,10,21
CCN(CC)C(=O)c1ccc(NC(=O)Nc2ccccc2F)cc1,-1,i,-2,-1,-2,-1,.,.
N#CC(C#N)=Cc1ccc(-c2ccccc2)o1,37*,.,.,.,11,.,36*,64*
O=C(O)c1ccc(/C=C/c2nc3ccccc3c(=O)n2-c2ccc(Br)cc2)cc1,-1,i,3,1,12,2,.,.
O=C1NC(=O)N(c2ccccc2)C(=O)/C1=C\c1ccc([N+](=O)[O-])o1,16,.,.,.,27,.,.,.
Nc1ncc2[nH]cnc2n1,-6,i,-5,2,.,3,.,.
Cc1ccccc1N1C(=O)/C(=C/c2ccco2)C(=O)NC1=S,80*,.,.,.,97*,.,80*,14
Cc1cccc(-n2c(O)c(/C=C/C=Nc3ccccc3)c(=O)[nH]c2=O)c1,183*,.,8,-29,-7,163,187*,173*
CNS(=O)(=O)c1ccc(N=Cc2c(O)n(-c3cccc(C)c3)c(=O)[nH]c2=O)cc1,26*,i,17,3,12,2,14,24*
O=c1[nH]c(=O)n(-c2cccc(Cl)c2)c(O)c1/C=N/c1ccccn1,30*,i,2,2,11,11,18,24*
CC1(C)CC[C@]2(C)CC[C@]3(C)C4C[C@@H]5OO[C@@]6(O5)C(CCCC6(C)C)[C@]4(C)CC[C@@]3(C)C2C1 (stereo not given in full),-2,i,-5,2,.,2,.,.
Cc1ccc(-n2c(O)c(C=Nc3ccc(S(=O)(=O)N(C)C)cc3)c(=O)[nH]c2=O)cc1,26*,i,9,5,19,-4,9,14
CC1(C)OC(c2ccccc2)=C/C(=C/C=C2C(=O)NC(=S)NC2=O)O1,129*,.,.,.,16,.,77*,76*
O=C(CCc1nnc2ccc(NCc3ccccc3)nn12)N1CCC2(CC1)OCCO2,3,i,-3,0,.,-2,.,.
COc1c(OP2(=S)OCC(C)(C)CO2)cnn(C2CCCCC2)c1=O,.,i,-2,1,.,4,.,.
CC(C)OCC(O)CN1CC2C[C@@H](C1)Cn1c2cccc1=O (stereo not given in full),-2,i,1,-10,9,-2,.,.
C=CCn1c(O)c(C=NCCN(C)C)c(=O)[nH]c1=O,30*,i,9,2,10,14,35*,45*
C=CCC1(Nc2ccccc2)CC(C)N(C)CC1C (stereo not given),2,i,-2,1,26,-1,.,.
Cc1cccc(C(=O)Nc2ccc3c(c2)CC2(C(=O)N(C)C(=O)N(C)C2=O)C2CCCN32)c1 (stereo not given),26*,i,9,-25,13,16,36*,49*
CCCCn1nnnc1C(CCc1ccccc1)N1CCC2(CC1)C(=O)NCN2c1ccccc1 (stereo not given),.,i,-2,2,.,2,.,.
COc1ccccc1C(=O)Nc1ccc2c(c1)CC1(C(=O)N(C)C(=O)N(C)C1=O)C1CCCN21 (stereo not given),15,i,8,-23,12,7,.,.
CCOc1ccc(N2C(=O)/C(=C/c3ccco3)C(=O)NC2=S)cc1,47*,.,104,4,4,-69,16,20
Cc1ccc(N2C(=O)NC(=O)/C(=C\c3cn(CC(=O)O)c4ccccc34)C2=O)cc1,10,i,4,6,17,0,.,.
Cc1ccccc1N1C(=O)NC(=O)/C(=C/c2ccc(N3CCOCC3)o2)C1=O,123*,.,132,-6,2,108*,136*,138*
SMILES,TPT1 inhibitor,Rpn11 inh,CSN inh,SENP1 FRET inh,UBC9 SUMO inh,HNF4A DNA FP,TPT1 inh confirm,RNase T1 counter
O=C1NCN(c2ccccc2)C12CCN(C(c1cc3ccccc3o1)c1nnnn1-c1ccc3c(c1)OCCO3)CC2 (stereo not given),.,i,3,0,.,0,.,.
Cc1cccc(N2C(=O)/C(=C/c3ccc(N4CCN(C)CC4)o3)C(=O)NC2=S)c1C,83*,.,123,34*,3,84*,121*,121*
Cc1ccccc1N1C(=O)NC(=O)/C(=C\c2cc(Br)c(N3CCOCC3)o2)C1=O,96*,.,103,4,8,135,141*,140*
CC(=O)OC1CC2(O)C3CCC4CC(O)CCC4(C)C3CCC2(C)C1C1=CC(=O)OC1 (stereo not given),.,i,-1,3,.,-5,.,.
CNS(=O)(=O)c1ccc(N=Cc2c(O)n(-c3ccccc3)c(=O)[nH]c2=O)cc1,28*,i,7,0,10,0,17,25*
Cc1ccc(N=Cc2c(O)n(-c3ccc(C)cc3)c(=O)[nH]c2=O)cc1,2,i,-3,-1,.,1,.,.
O=C(O)Cn1cc(/C=C2\C(=O)NC(=O)N(c3ccc(Br)cc3)C2=O)c2ccccc21,37*,i,-2,4,15,-4,41*,51*
Cc1c(N=Nc2c(O)n(Cc3ccccc3)c(=O)[nH]c2=O)c(=O)n(-c2ccccc2)n1C,6,i,3,21,9,8,.,.
CC1=NN(c2ccccc2)C(=O)C1/C=C1\C(=O)NC(=O)N(c2cc(C)cc(C)c2)C1=O (stereo not given),24,i,-4,0,-10,2,.,.
O=C1NC(=S)N(c2ccccc2F)C(=O)/C1=C\c1cccs1,9,i,7,-27,12,-2,.,.
Cc1cccc(N2C(=O)NC(=O)/C(=C\c3ccc4c(c3)CCCN4Cc3ccccc3)C2=O)c1,92*,.,33,-70,5,-4,152*,141*
Cc1ccccc1-n1c(O)c(/C=N/c2nccs2)c(=O)[nH]c1=O,28*!,i,-2,5,-6,3,18,26*
O=C1c2ccccc2-n2nnnc2C2c3ccccc3-n3nncc3CN12 (stereo not given),.,i,1,2,.,-3,.,.
COc1cc(/C=C2\C(=O)NC(=O)N(c3ccc(C)cc3)C2=O)cc(OC)c1O,31*,i,1,-8,5,2,12,19
